Experimental data pooled from the literature.

CC(C)c1ccccc1[C@@H]1CCCN1C1CC2(CCN(c3ccc(C(=O)NS(=O)(=O)c4ccc(NC[C@H]5CC[C@](C)(O)CC5)c([N+](=O)[O-])c4)c(Oc4cnc5[nH]ccc5c4)c3)CC2)C1
IC50 (MV4-11; cell growth or viability; ATP luminescence; 48 h): 1.2 nM

CC(O)CSc1nnc(-c2cc3ccccc3o2)n1-c1ccccc1 (stereo not shown)
inhibition zone (Escherichia coli; microbial growth; disc diffusion; 25 µg/disc): 10.3 mm

COc1cc(C=Nc2ccc(C)cc2Cl)ccc1O
inhibition zone (Escherichia coli; microbial growth; disc diffusion; 2000 µg/mL; 24 h): 14.8 mm

Cc1nc(Nc2ccc3c(c2)/C(=C/c2ccccc2C)C(=O)N3C)c2ccccc2n1
IC50 (BEAS-2B; cell growth or viability; MTT): 15400 nM

Cc1c(C(=O)O)ccc2c3n(nc12)[C@@H]1[C@H](C3)N(CC2CC2)[C@@]2(C(=O)Nc3cc(Cl)ccc32)[C@H]1c1cccc(Cl)c1F
GI50 (human Fibroblast; cell growth or viability; ATP luminescence; 72 h): 5 nM

CC1(C)CCC(CN2CCN(c3ccc(C(=O)NS(=O)(=O)c4ccc(NCC5CCOCC5)c([N+](=O)[O-])c4)c(Oc4cnc5[nH]ccc5c4)c3)CC2)=C(c2ccc(Cl)cc2)C1
IC50 (KMS-12-PE; cell growth or viability; ATP luminescence; 48 h): 13 nM

CN(C)[C@@H]1C(O)=C(C(N)=O)C(=O)[C@@]2(O)C(O)=C3C(=O)c4c(O)cccc4[C@@](C)(O)[C@H]3C[C@@H]12
inhibition zone (Escherichia coli; microbial growth; disc diffusion; 100 µg/mL; 24 h): 0 mm

COc1cc2ncnc(N(C)c3ccc4c(c3)/C(=C/c3cccc(Cl)c3)C(=O)N4C)c2cc1OC
IC50 (BEAS-2B; cell growth or viability; MTT): 10100 nM

CC(O)CSc1nnc(-c2ccccc2)n1-c1ccccc1 (stereo not shown)
inhibition zone (Staphylococcus aureus; microbial growth; disc diffusion; 25 µg/disc): 10 mm

C=CC(=O)NC1CCN(c2ncc3ncnc(Nc4ccc(Oc5ccc6c(c5)ncn6C)c(C)c4)c3n2)CC1
EC50 (IM95; cell growth or viability): 54.1 nM
